Experimental data of several laboratories.
Protocols differ between the studies behind these lines.
Cell line: A549
Effect on: cell growth or viability

C=CCc1cc(OC)c2c(c1)OCO2 — IC50 (SRB): 359000 nM
CC[C@@]1(OC(=O)CN)C(=O)OCc2c1cc1n(c2=O)Cc2cc3cc4c(cc3nc2-1)OCO4 — IC50 (MTT): 29 nM
N.N.[Cl][Pt][Cl] — IC50 (MTT; 24 h): 5350 nM
N#Cc1ccc(CN2C(=O)/C(=N\NC(=O)c3cc4ccccc4[nH]3)c3ccccc32)cc1 — IC50: 2130 nM
CC1=C(O)C(=O)C=C2C1=CC=C1[C@@]2(C)CC[C@@]2(C)[C@@H]3C[C@](C)(C(=O)O)CC[C@]3(C)CC[C@]12C — IC50 (MTT; 48 h): 5340 nM
O=C(N/N=C1\C(=O)N(Cc2ccccc2)c2ccc(Cl)cc21)c1cc2ccccc2[nH]1 — IC50 (72 h): 1330 nM
COc1ccc2c(c1)[nH]c1c(C)nccc12 — IC50 (MTT; 72 h): 19400 nM
O=C(N/N=C1\C(=O)N(Cc2ccc(Cl)cc2)c2ccccc21)c1cc2ccccc2[nH]1 — IC50: 1050 nM
Nc1cc(Cl)c(Cl)cc1N — IC50 (72 h): 120000 nM
CC[C@@]1(OC(=O)Cc2c(C)n(C(=O)c3ccc(Cl)cc3)c3ccc(OC)cc23)C(=O)OCc2c1cc1n(c2=O)Cc2cc3cc4c(cc3nc2-1)OCO4 — IC50 (MTT): 263 nM
N.N.[Cl][Pt][Cl] — IC50 (MTT; 48 h): 9240 nM
COc1ccc2c(c1)/C(=N/NC(=O)c1cc3ccccc3[nH]1)C(=O)N2Cc1ccccc1 — IC50: 640 nM
CC[C@@]1(OC(=O)[C@@H](N)C(C)C)C(=O)OCc2c1cc1n(c2=O)Cc2cc3cc4c(cc3nc2-1)OCO4 — IC50 (MTT): 89 nM
Nc1cc(I)c(I)cc1N — IC50 (72 h): 25000 nM
CC[C@@]1(OC(=O)[C@H](C)N)C(=O)OCc2c1cc1n(c2=O)Cc2cc3cc4c(cc3nc2-1)OCO4 — IC50 (MTT): 40 nM
COc1c2c(cc3c1OCO3)[C@]13C=C[C@H](OC)C[C@@H]1[N@](C2)C[C@H]3OC(=O)c1ccoc1 — IC50 (WST-1): > 10000 nM
CC[C@H](C)[C@H](N)C(=O)O[C@]1(CC)C(=O)OCc2c1cc1n(c2=O)Cc2cc3cc4c(cc3nc2-1)OCO4 — IC50 (MTT): 77 nM
COc1c2c(cc3c1OCO3)[C@]13C=C[C@H](OC)C[C@@H]1[N@](C2)C[C@H]3OC(=O)c1ccco1 — IC50 (WST-1): > 10000 nM
COc1cccc2c1C(=O)c1c(O)c3c(c(O)c1C2=O)C[C@@](O)(C(=O)CO)C[C@@H]3O[C@H]1C[C@H](N)[C@H](O[C@@H]2CCCCO2)[C@H](C)O1 — IC50 (MTT; 12 h): 5800 nM
CC[C@@]1(OC(=O)[C@@H](N)CCCCN)C(=O)OCc2c1cc1n(c2=O)Cc2cc3cc4c(cc3nc2-1)OCO4 — IC50 (MTT): 88 nM
